Rows were chosen to be rich in hits. Some 3.5% of all compounds tested hit in one or more screens of this group.
RGS4 act: RGS4 potentiation or activation; HEK293 M3R/inducible RGS4, carbachol calcium flux Fluo4; active compounds read low; B-score at 10 µM; actives 0.92% (n = 310,000); AID 463111;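 active = B-score of the integrated calcium signal more than 4 SD below the library mean, with starting fluorescence not abnormally high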;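 note: negative B-score means reduced calcium response which marks RGS4 activation or potentiation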
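Reagent: ECmax carbachol challenge; Test system: M3R-expressing HEK293 line, RGS4 induced by doxycycline; Schedule: overnight RGS4 induction, 30 min dye load 37 °C, 20 min compound RT; Detection: calcium dye Fluo4 fluorescence; Read-out: Agonist-evoked peak-minus-minimum fluorescence over baseline, integrated ratio, B score.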
MrgX1 antag: antagonists of human MrgX1 receptor | MRGX1-HEK293 calcium flux, Fluo-4, BAM8-22 antagonism; active compounds read low | B-score at 10 µM | actives 1.3% (n = 310,000) | Q96LB2;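 active = calcium-response B-score plate-corrected more than 3 library SD below zero, starting fluorescence within 5 deviations, no agonist response on first addition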;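 note: peak minus trough fluorescence over baseline after final BAM8-22 challenge near maximal dose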
Target sequence (Q96LB2 whole entry, looked up): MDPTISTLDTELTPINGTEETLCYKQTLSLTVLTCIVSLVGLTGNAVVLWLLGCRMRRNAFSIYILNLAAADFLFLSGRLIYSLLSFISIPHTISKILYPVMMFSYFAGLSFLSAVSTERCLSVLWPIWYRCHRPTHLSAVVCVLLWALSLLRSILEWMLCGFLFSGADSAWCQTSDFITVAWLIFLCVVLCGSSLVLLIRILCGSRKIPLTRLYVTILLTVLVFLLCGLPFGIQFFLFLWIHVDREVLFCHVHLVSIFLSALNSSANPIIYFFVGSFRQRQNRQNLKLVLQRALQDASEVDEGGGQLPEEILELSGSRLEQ
MrgX1 ag: agonists of human MrgX1 receptor; MrgX1-HEK293 cells, Fluo-4 calcium fluorescence, agonist mode; active compounds read high; AID 588627; Q96LB2; actives 0.44% (n = 310,000); B-score at 10 µM;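 active = calcium response B-score plate-corrected fluorescence ratio at least 3 library SD, with starting fluorescence B-score inside 5 SD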
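System: HEK293 cells stably expressing human MrgX1 receptor; Dosing: test compound in the initial addition of three; Schedule: overnight plating, then 30 min 37 °C plus 30 min room-temperature dye loading; Detection: kinetic calcium dye fluorescence, Fluo-4 NW; Controls: per-plate positive and negative controls for Z′ factor.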
RGS4 inh: human RGS4 inhibition; AID 463165; HEK293 M3R/RGS4 inducible, Fluo-4 calcium flux; active compounds read high; triggered by carbachol at its EC20; actives 0.45% (n = 310,000); B-score at 10 µM; P49798;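 active = B-score, a plate-corrected calcium signal, over three deviations above library mean, with baseline fluorescence within five deviations of library mean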;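 note: RGS4 expression induced by doxycycline in cells with stable M3 receptor; B-score is computed from the integrated fluorescence ratio over baseline after carbachol; higher B-score means a larger calcium signal and so more RGS4 inhibition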
Target sequence (P49798 whole entry, looked up): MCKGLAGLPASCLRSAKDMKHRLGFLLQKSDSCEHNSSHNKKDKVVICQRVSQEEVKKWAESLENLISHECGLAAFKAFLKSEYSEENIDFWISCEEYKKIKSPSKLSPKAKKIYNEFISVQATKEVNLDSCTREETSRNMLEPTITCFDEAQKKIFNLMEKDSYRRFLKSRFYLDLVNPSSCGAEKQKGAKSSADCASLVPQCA
MrgX1 PAM: human MrgX1 positive allosteric modulation, primary screen; MrgX1-HEK293, Fluo-4 calcium flux, FDSS; active compounds read high; B-score at 10 µM; Q96LB2; AID 588675; actives 0.63% (n = 310,000);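 active = plate-corrected calcium response at least 3 library SD above typical, normal starting fluorescence, not activating the receptor alone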;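 note: compound read alongside a low EC10 to EC30 dose of BAM8-22 agonist; peak minus trough fluorescence over baseline measured at the second addition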
RGS4 act valid: RGS4 activation, validation assay. HEK293 M3R/RGS4 inducible, carbachol calcium flux Fluo4. actives 89% (n = 1,100). AID 602282. shares compounds with RGS4 act. inhibition, % at 10 µM;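 active = inhibition above 3 SD of the buffer control wells, cut at about 41% in these data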;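 note: signal is the integrated peak-minus-minimum Fluo4 fluorescence over baseline ratio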
RGS4 act ctr: RGS4 activator counter-screen hit in non-induced cells; actives 82% (n = 1,100); inhibition, % at 10 µM; shares compounds with RGS4 act; HEK293 M3R non-induced RGS4, Fluo4 calcium flux; after carbachol challenge at its EC90;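 active = inhibition exceeding 3 SD of buffer-only control wells, cut at about 26% in these data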;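 note: percent drop in integrated peak-minus-baseline over baseline Fluo4 ratio after carbachol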
Each line names hits and unclear results; the compound was inactive in the other large screens (follow-up assays come after a bar, where shown).

Cc1ccc(NC(=O)CN(C)C(=O)c2cc(-c3ccco3)nc3ccccc23)cc1	RGS4 act -8.29 | RGS4 act valid 61.0 | RGS4 act ctr inactive
CC(=O)Nc1cccc(NC(=S)Nc2cccc(Cl)c2C)c1	none
Cc1ccc(NCC(=O)Nc2cccc(S(=O)(=O)N(C)C)c2)cc1S(=O)(=O)N1CCCCCC1	none
N#Cc1cccc(NC(=O)Cn2cnc(S(=O)(=O)N3CCOCC3)c2)c1	none
CC(C)(C)c1ccc(CN2N=Nc3ccccc3S2(=O)=O)cc1	none
CN1/C(=C/C=C(C#N)C#N)C(C)(C)c2ccccc21	RGS4 act -7.76 | RGS4 act valid 88.0 | RGS4 act ctr 82.3
COc1ccc2c(C)cc(N3CCCCCC3)nc2c1	RGS4 act -11.5 | RGS4 act valid 92.0 | RGS4 act ctr 74.8
Cc1cccc2c1Sc1ccc(Cl)cc1CC2N1CCNCC1 (stereo unspecified)	RGS4 act -7.63 | RGS4 act valid 93.0 | RGS4 act ctr 96.3
Oc1ccccc1Oc1ncc(Br)c(N2CCOCC2)n1	RGS4 act -11.1 | RGS4 act valid 92.5 | RGS4 act ctr 63.8
O=C(NCc1ccccc1)c1ccc(C2SCC(=O)N2Cc2ccccc2)cc1 (stereo unspecified)	RGS4 act -7.9 | RGS4 act valid 88.0 | RGS4 act ctr 55.3
COc1ccc(C(=O)C2CCCN(C3Cc4ccccc4C3)C2)cc1OC (stereo unspecified)	RGS4 act -8.6 | RGS4 act valid 86 | RGS4 act ctr 46
Cc1ccccc1-n1ncc2c1CC(C)(C)CC2NC(=O)CN1CCCC1=O (stereo unspecified)	none
CCN1CCc2nc(NC(=O)CC(c3ccccc3)c3ccccc3)sc2C1	none
COc1cccc(C(C)NC(=O)Cc2cccs2)c1 (stereo unspecified)	none
Cc1nc(N2CCN(c3ccccn3)CC2)c2c(C)c(C(=O)Nc3ccccc3F)sc2n1	RGS4 act -7.82 | RGS4 act valid 93.5 | RGS4 act ctr 58.8
O=C(Nc1cccc(Cl)c1)c1cc(S(=O)(=O)N2CCOCC2)cs1	none
COC(=O)C1(CC2CC(c3ccccc3)=NO2)CCN(C(=O)OC(C)(C)C)CC1 (stereo unspecified)	none
O=C(Nc1ccc(O)c2c(=O)cc(-c3cccc(Cl)c3)oc12)c1ccccc1Cl	none
CC1=NN(c2ccccc2)C(=O)/C1=C/c1ccc(Cl)cc1	none
Cc1ccc(OCc2ccccc2Br)c([N+](=O)[O-])n1	none
CC(C)n1cc([C@@H]2C[C@H]3CN(Cc4cccc(Cl)c4)C(=O)[C@]34CCCN24)cn1	RGS4 act -7.59 | RGS4 act valid 46.0 | RGS4 act ctr 83.8
CCOC(=O)C1CCCN(C(=O)c2ccc3nc(-c4cccc(OC)c4)oc3c2)C1 (stereo unspecified)	RGS4 act -8.7 | RGS4 act valid 54 | RGS4 act ctr 84
CN(C)CC/C=C1\c2ccccc2COc2ccccc21	RGS4 act -8 | RGS4 act valid 94 | RGS4 act ctr 93
O=C1NCC(c2ccccc2)C1C(=O)N/N=C\c1ccc(-c2cccc(Cl)c2Cl)o1 (stereo unspecified)	none
CC(=O)N1C(C(=O)O)Cc2c([nH]c3ccccc23)C1C (stereo unspecified)	none (no result: MrgX1 antag, MrgX1 ag, MrgX1 PAM)
CCN1CCCC1CNCc1cccc(OC)c1OCc1ccccc1 (stereo unspecified)	none
FC(F)(F)c1nc(-c2cccs2)ncc1-c1nnnn1-c1ccc(Cl)cc1	RGS4 act -8.9 | RGS4 act valid 92 | RGS4 act ctr 58
CCCCS(=O)(=O)Nc1ccc(C)cn1	none
O=C(Nc1cccc(S(=O)(=O)N2CCOCC2)c1)c1cc([N+](=O)[O-])ccc1N1CCOCC1	none
O=C(Nc1ccc(N2CCN(C(=O)c3ccco3)CC2)c(Cl)c1)c1cc2ccccc2o1	RGS4 act -8.7 | RGS4 act valid 93 | RGS4 act ctr 64
Oc1ccc(Nc2nnc(-c3ccc(O)cc3)c3ccccc23)cc1	none
Cc1ccc(OCC(=O)O/N=C(\N)c2ccncc2)c(C)c1	none
CC1CCN(S(=O)(=O)c2ccc3c(ccn3CCC(=O)NC(C)C)c2)CC1	RGS4 act -7.88 | RGS4 act valid inactive | RGS4 act ctr inactive
Cc1ccc(Oc2ccc(NC(=O)Cn3ccsc3=N)cc2)cc1	RGS4 act -8.81, MrgX1 ag 45.3 | RGS4 act valid 89.0 | RGS4 act ctr 51.8
CC(C)CSC1=NSC2=NC(=O)/C(=C\c3coc4ccccc4c3=O)C(=N)N12	RGS4 act -12.1 | RGS4 act valid 98.5 | RGS4 act ctr 99.8
Cc1ccc(OCC(O)CNC2CCCC2)cc1C (stereo unspecified)	none
O=C(NCCS(=O)(=O)N1CCC2(CC1)OCCO2)c1ccccc1	none
CCOC(=O)C1CCN(S(=O)(=O)c2ccc3c(c2)CC(C)N3C(=O)C2CCC2)CC1 (stereo unspecified)	RGS4 act -8.22 | RGS4 act valid 57.0 | RGS4 act ctr inactive
COCCOC(=O)c1c(C)oc2ccc(OC(=O)c3ccc4c(c3)OCO4)cc12	RGS4 act -8.38 | RGS4 act valid 89.5 | RGS4 act ctr 59.3
COc1cc(O)c(CC=C(C)C)c(O)c1C(=O)CCc1ccc(O)cc1	RGS4 act -9.3 | RGS4 act valid 91 | RGS4 act ctr 76
O=C(OCc1nnc(-c2ccccc2)o1)C1CC(=O)N(c2ccccc2)C1 (stereo unspecified)	none
CC(=O)c1cccc(NC(=S)NCCCCc2ccccc2)c1	none
N=c1c2c(-c3ccccc3)c(-c3ccccc3)n(Cc3ccco3)c2ncn1Cc1ccccc1	RGS4 act -11 | RGS4 act valid 93.0 | RGS4 act ctr 94.8
COCCOC(=O)c1c(C)oc2ccc(OC(=O)c3c(OC)cccc3OC)cc12	RGS4 act -7.68 | RGS4 act valid 93.0 | RGS4 act ctr 57.3
O=C(CCN1C(=O)C2C3C=CC(C4CC34)C2C1=O)Oc1ccccc1 (stereo unspecified)	none
c1ccc(-c2ccc3ccccc3n2)cc1	none
Nc1cc(=O)[nH]c(SCCSc2cc(Cl)ccc2Cl)n1	none
CCn1c(=NC(=O)c2cccc(N3C(=O)CCC3=O)c2)sc2c(C)ccc(OC)c21	RGS4 act -8.6 | RGS4 act valid 68.0 | RGS4 act ctr 30.3
Cc1ccc(C)c(N2CCN(C(=O)c3cc4c(C)nc5ccccc5c4o3)CC2)c1	RGS4 act -8.5 | RGS4 act valid 89 | RGS4 act ctr 68
c1ccc(-c2cc(-c3nc4ccccc4[nH]3)c3ccccc3n2)cc1	RGS4 act -9.6 | RGS4 act valid 94 | RGS4 act ctr 77
COCCN(Cc1ccc(C)c(Br)c1)C(=O)Cn1cnc(S(=O)(=O)N2CCCC2)c1	none
CCC(C(=O)NCCc1ccc(C)cc1)n1nc(C)c2c(C)n(-c3ccccc3)nc2c1=O (stereo unspecified)	none
Nc1nnc(CC(=O)Nc2ccccc2)s1	none
